Experiment: Toxicity liver stage against HepG2, at 10uM
Format: cell-based
Parameters: test concentration 10 uM, cell line HepG2-A16-CD81EGFP
Details: human, HepG2-A16-CD81EGFP cells; read-out: INHIBITION
Outline: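 Uninfected HepG2-A16-CD81EGFP cells, 3 × 10^3 per well, 1536-well, plated on prespotted compound at 10 μM final, parasite-free screening media added to match infected plates; puromycin 10 μM positive, DMSO 0.5% negative; run in parallel with 48 h PbLuc assay at 37 °C, 5% CO2; viability by CellTiter-Glo luminescence, normalized to controls.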

Compound	cytotoxicity at 10 µM [%]
Cc1ccsc1C(=O)NC1CCS(=O)(=O)c2ccccc21 (stereo not given)	2.93
CC(=O)N1CC[C@H](c2nc3cc(F)ccc3o2)C1	0.835
COc1ccc(NC(=O)N2CCCC2c2ccco2)c(OC)c1 (stereo not given)	10.8
CC(=O)N(C)CC(=O)Nc1cnc(-n2ccnc2)nc1	-9.69
O=C(Cn1c(=O)oc2ccccc21)NCC1(O)CCc2ccccc2C1 (stereo not given)	5.37
c1ccc(CN2CCN3C[C@H](Oc4cccnc4)C[C@H]3C2)nc1	6.59
CC(C)Nc1ccc2nc(C3CCNCC3)nn2c1	-6.75
COCC(=O)N1CCC2(CC1)CC(c1cnn(C)c1)C(=O)N2 (stereo not given)	7.25
COCc1nc2nc(O)c3c(n2n1)NC(=O)CC3c1ccc(SC)cc1 (stereo not given)	1.22
Cc1nc(NC2CCCC2)c2c(n1)c(C)nn2C	14.1
CC(=O)N1CCC(c2cncc(N3CCOCC3)n2)CC1	3.66
O=C1CCC[C@]2(CN(S(=O)(=O)N3CCOCC3)C[C@H]2c2cccnc2)N1	-0.701
Cc1ccnn1CCNC(=O)C1CCN(S(=O)(=O)c2ccc(F)cc2)C1 (stereo not given)	-32
Cc1noc2nc(C3CCCN(Cc4cccnc4)C3)cc(C(F)F)c12 (stereo not given)	-30.3
Cc1cc(-c2cnc(NC3CCCC3)nc2-c2ccoc2)on1	-20.9
Cc1ccc([C@]2(O)CC[C@H]3CN(Cc4cccnc4)C[C@H]32)nc1	-12.6
COc1ccc(OC)c(CN2CCC(c3cc(O)nc(C)n3)C2)c1 (stereo not given)	-15
CC(=O)N1CCC(c2cncc(Oc3ccccc3)n2)CC1	6.05
NCCn1nc(C2CCN(C(=O)CC3CCCCC3)C2)c2nccnc21 (stereo not given)	-0.645
CCc1nnsc1C(=O)NCc1nnc2n1CCCCC2	0.136
Cc1nc2n(n1)CC(Nc1ncnc3c1CCC3)CC2 (stereo not given)	-44.1
CC(C#N)CN(C)Cc1c(Cl)ccc2cccnc12 (stereo not given)	-39

Compound	cytotoxicity at 10 µM [%]
CC(C)n1nnnc1-c1ccc(NC(=O)CC(F)(F)F)cc1F	6.62
O=C(CCCc1nc2ccccc2[nH]1)N1CCCC1c1ccccn1 (stereo not given)	0.219
COc1cc(C(C)=O)ccc1OCC(=O)c1cccn1C	13.6
CC(C)COCCNC1CCN(c2ccccn2)CC1	-2.12
O=C(CNc1cc(-n2cnnn2)ccc1F)Nc1ccccc1Cl	11.7
O=C(NCCCN1CCOCC1)c1ccc(-c2ccccc2)[nH]c1=O	-2.48
COc1c(CNCc2ccc(CN3CCOCC3)cc2)c(C)nn1C	-11.8
CN(C)C(=O)C1CCN(c2cncc(-n3cccn3)n2)CC1	-10.9
CN(CC(=O)Nc1ccncc1)CC1CCCN1c1cccnn1 (stereo not given)	-2.01
CCN(CC1CN(Cc2nccn2CC)CCO1)c1cccnn1 (stereo not given)	-0.31
COc1ccccc1OCC(=O)Nc1ncccc1C	0.464
CCc1noc(C(C)N(C)CC(=O)Nc2cccc(C)c2C)n1 (stereo not given)	6.35
Cc1ccc(S(=O)(=O)NCCCN2CCC(O)CC2)c(F)c1	4.24
CC(C)NC(=O)CNC(=O)OC(C)(C)C	9.39
CCN(C(=O)c1cc(C)nc2ccccc12)C1CC(=O)NC1=O (stereo not given)	3.04
Cc1nnc(N2CCNCC2)c(C(N)=O)c1C	3.52
CCOc1cccc(NC(=O)Cc2cccc(O)c2)n1	-0.116
COCCCSc1ccc(NC(=O)Nc2cn[nH]c2)cc1	2.54
CC(NC(=O)Nc1ccc(-n2cncn2)cc1)C(=O)NC(C)(C)C (stereo not given)	3.92
CC(C(=O)N1CCCCC1)N1CCN(c2nccs2)CC1 (stereo not given)	22.1
CCC(C)NS(=O)(=O)Cc1cccc(NC(=O)c2ccc[nH]2)c1 (stereo not given)	15.5
CC(c1ccc(F)c(F)c1)N(C)CCS(=O)(=O)CCC(N)=O (stereo not given)	-52.2

Compound	cytotoxicity at 10 µM [%]
CN1CCCN(C(=O)c2nc3c(o2)CN(S(C)(=O)=O)C3)CC1	-117
CC(C)CCC(=O)N1C[C@H]2CCN[C@H]2C1	2.82
CCOc1ncnc2c1CCN(S(=O)(=O)c1ccccc1)CC2	-110
CCOCC1CN(S(=O)(=O)CC)Cc2nn(C)cc21 (stereo not given)	-111
Cn1cccc1C(=O)N1C[C@@H](OCc2cccnc2)[C@H]2OCCC[C@H]21	7.06
Cn1cccc1C(=O)N1CC[C@H]2C[C@@H](c3ccncn3)O[C@@H]2C1	0.77
Fc1cnc(N2CCOCC3(CCCN(c4nncs4)C3)C2)nc1 (stereo not given)	2.01
Cc1ccc(C(=O)N2C[C@@H](OCC3CCOCC3)[C@H]3OCCC[C@H]32)o1	-3.55
CC(=O)Nc1nc2c(s1)C1(CCCC1)Nc1ccccc1S2	-9.99
CN1CCCN(c2nccc(-c3c[nH]c4ccc(Br)cc34)n2)CC1	-9.99
O=C(c1ccc2nccnc2c1)N1CCN(CCO)[C@@H]2CS(=O)(=O)C[C@@H]21	-10.4
O=C(Cc1ccc(O)c(F)c1)N1CCC2(CCNCC2)CC1	-7.43
CCOc1ccc(-c2ccnc(COc3ccccc3)n2)cc1C(=O)O	-1.84
Cc1nc2cc(NC(=O)Cn3ncc(N4CCCC4)cc3=O)ccc2s1	2.01
Cc1nc(N(C)C)nc(N(C)CCc2ccncc2)c1C	1.37
CO[C@H]1C[C@@H](O)C12CCN(Cc1nc(C(F)(F)F)no1)CC2	-4.7
C[C@@H]1CN(CCC(=O)NCc2ccccc2Cl)CC[C@@]1(O)C1CCC1	-3.21
CC(C)(C)NC(=O)[C@@H]1Cc2ccccc2CN1Cc1cccs1	-2.14
COc1ccc(C(O)C(=O)N2CCC(c3nccn3C(C)C)CC2)cc1 (stereo not given)	-0.355
CC(C)c1nc(CN(C)C(=O)c2ccccc2C2CCNC2)cs1 (stereo not given)	4.46
C=C(C)COc1ccccc1C(=O)NCCc1cc(O)nc(C)n1	-0.355
CN1CC2(CCN(C(=O)Cc3ccc(O)c(F)c3)CC2)CC1=O	1.87

Compound	cytotoxicity at 10 µM [%]
O=C(O)C1c2nc[nH]c2CCN1CC(c1ccccc1)c1ccccc1 (stereo not given)	-7.97
COCc1noc(Cn2c(C)cc(C(F)(F)F)cc2=O)n1	2.65
O=C(c1ccc(S(=O)(=O)NCc2ccon2)cc1)N1CCNCC1	2.59
CCn1c(CC2CCN(S(=O)(=O)c3cccs3)CC2)nn(C)c1=O	3.63
COCCCN1CC2(CCN(Cc3cc(C(C)C)no3)CC2)CC1=O	-3.79
CN(C)C(=O)c1noc2c1CN(C(=O)CCCN1CCCCC1)CC2	-10.5
CCC(O)c1nc2c([nH]1)CC(C)(C)CNC2=O (stereo not given)	9.55
CCCN(Cc1nccn1C)C(=O)c1cnn[nH]1	-1.21
Cc1cccc2cc(C(=O)N3CCN(S(=O)(=O)N(C)C)CC3)n(C)c12	7.39
CCn1cc(-c2n[nH]c(=O)n2-c2ccc(OC)c(OC)c2)c(C)n1	-9.91
CCc1cn[nH]c1C1CCCN(C(=O)c2cc(C#N)c(=O)[nH]c2C)C1 (stereo not given)	-1.3
COc1ccccc1Oc1ncccc1CNC(=O)C1COC(=O)N1 (stereo not given)	-6.01
Cc1cc(NCCS(C)(=O)=O)nc2cc3c(cc12)CCC3	8.05
Cc1nn(C)cc1CNCc1ccc(N(C)C)cc1	-11.9
Cc1nc(CN2CCCC(NCc3ccc4ccccc4c3)C2)no1 (stereo not given)	-0.375
CCc1noc(CNc2ccc(C(=O)N3CCCC3)cc2C)n1	-8.25
Cc1ccc(-c2nc(C(=O)NCC3CCOC3)cs2)cc1 (stereo not given)	-8.32
O=C(C1CCOC1)N1CCN(Cc2ccc3c(c2)CCO3)CC1 (stereo not given)	0.28
OCCn1nccc1C1CCN(CCOc2ccccc2)CC1	-0.121
O=C1COc2cc(C(=O)NS(=O)(=O)c3ccc(F)c(F)c3)ccc2N1	-2.34
O=C(c1csc(-c2ncccn2)n1)N1CCCC1Cn1cccn1 (stereo not given)	0.533
CC(C)(C)C(=O)NCCC(=O)N1CCC(Nc2cccnn2)CC1	-4.11

Compound	cytotoxicity at 10 µM [%]
O=C(c1ccc(N2CCOCC2)cc1)N1CCCC(n2ccnc2)C1 (stereo not given)	-6.78
COc1cc(/C=C/c2ncc(C(=O)O)s2)cc(Cl)c1OC	8.01
Cc1cnc(C(=O)N2CCCC(n3cncn3)C2)cn1 (stereo not given)	-2.97
COc1cccc(S(=O)(=O)CCNC2CCc3ncnn3C2)c1 (stereo not given)	2.53
CCn1cc(CN2CCCN(C(=O)c3ccoc3)CC2)cn1	-18.8
Cc1nc(C)n(CC2CCCN(CCOc3cccc(C#N)c3)C2)n1 (stereo not given)	-6.53
O=C(c1cccc(OC2CCCC2)c1)N1CCCC(n2cncn2)C1 (stereo not given)	-10.3
Cc1ccc(-c2nc(CNCC3CN(C)CCO3)cs2)o1 (stereo not given)	-9.16
CN1CCC/C1=N\S(=O)(=O)c1ccc(NC(=O)c2ccc(F)cc2)cc1	-4.84
CNC(=O)C1CN(c2ccc(F)cc2)CCN1 (stereo not given)	7.9
CCn1nc(C)c(CN(CCCOC)Cc2ccccn2)c1C	5.23
CCOC[C@H]1CC[C@H]2[C@H](CCN2C(=O)c2ccncc2F)O1	-6.96
Cc1nnc(N2CC[C@H](OCC3CC3)[C@@H](Cc3ccccc3)C2)s1	5.25
CN(C)CCN1CCC2(CC1)CN(Cc1cccnc1)C(=O)CO2	-106
COc1ncccc1CN1C[C@H]2CCN(c3ccc(C)nn3)C[C@H]2C1	4.59
Cn1cc(-c2ncc3c(c2C(=O)O)CCN(Cc2ccco2)C3)cn1	6.15
CS(=O)(=O)NCc1cnc2n1CCN(Cc1ccccn1)CC2	8.85
Cc1nc(CN2Cc3nccn3CC(COCC3CC3)C2)cs1 (stereo not given)	11.3
COCCN(C)C[C@@H]1CCC[C@@H]2CN(c3cc(OC)ncn3)C[C@@H]21	1.75
CC(C)N1CCOCC2(CN(Cc3cccs3)CCO2)C1 (stereo not given)	3.71
Cc1noc(C)c1CN1C[C@H]2CN(Cc3cccc(F)c3)C[C@H]2C1	-114
CN(C)C(=O)CN1C[C@H]2CC[C@@H](C1)N(Cc1ccccc1C#N)C2	-0.898

Source: ChEMBL document CHEMBL4513216, “Probing the Open Global Health Chemical Diversity Library for Multistage-Active Starting Points for Next-Generation Antimalarials” (ACS Infect Dis, 2020)
